Laboratory results reported in ChEMBL document CHEMBL5260822, “Structure-based design and synthesis of 2,4-diaminopyrimidines as EGFR L858R/T790M selective inhibitors for NSCLC” (Eur J Med Chem, 2017).
The source made the active and inactive calls. No cut-off for these calls is given here.

Key:
[1] = system: Epidermal growth factor receptor (Homo sapiens), P00533 [L858R,T790M]; conditions: NCI-H1975, dose 10.0 nM, time 2.0 hrs
[2] = Toxicity in BALB/c nude mouse xenografted with human NCI-H1975 cells harboring EGFR L858R/T790M mutant assessed as morphological changes in liver at 15 to 30 mg/kg, po for 18 days by hematoxylin and eosin staining based microscopic analysis; format: organism-based; conditions: in vivo, 432 h, dose 15-30 mg/kg, time 18 day
Procedure, shortened: (§1)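 H1975 subcutaneous xenografts were grown in female BALB/cA nu/nu mice (n = 6 per group), dosed at 15 or 30 mg/kg/day for 18 days or with vehicle. At the end the mice were sacrificed. Heart, kidney and liver were harvested, processed and stained with hematoxylin and eosin for routine histological examination.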

[3] = AUC (0 to infinity) in Sprague-Dawley rat at 1 mg/kg, iv and measured after 24 hrs by LC-MS/MS analysis; format: ADME, organism-based; set-up: time 24 hrs, dose 1 mg/kg, route iv; conditions: in vivo
[4] = system: Epidermal growth factor receptor (Homo sapiens), P00533 [L858R,T790M]; experiment: In vivo inhibition of EGFR in BALB/c nude mouse xenografted with human NCI-H1975 cells harboring EGFR L858R/T790M mutant assessed as decrease in phosphorylated-EGFR level at 15 to 30 mg/kg, po for 18 days by western blot analysis; format: functional, organism-based; conditions: dose 15-30 mg/kg, time 18.0 day
[5] = target: T1, Epidermal growth factor receptor (Homo sapiens, UniProt P00533); experiment: Inhibition of EGFR phosphorylation in EGF-stimulated human A-431 cells harboring wild type EGFR at 100 nM and measured after 2 hrs by Western blot analysis; format: cell-based
T1 sequence (P00533 whole entry): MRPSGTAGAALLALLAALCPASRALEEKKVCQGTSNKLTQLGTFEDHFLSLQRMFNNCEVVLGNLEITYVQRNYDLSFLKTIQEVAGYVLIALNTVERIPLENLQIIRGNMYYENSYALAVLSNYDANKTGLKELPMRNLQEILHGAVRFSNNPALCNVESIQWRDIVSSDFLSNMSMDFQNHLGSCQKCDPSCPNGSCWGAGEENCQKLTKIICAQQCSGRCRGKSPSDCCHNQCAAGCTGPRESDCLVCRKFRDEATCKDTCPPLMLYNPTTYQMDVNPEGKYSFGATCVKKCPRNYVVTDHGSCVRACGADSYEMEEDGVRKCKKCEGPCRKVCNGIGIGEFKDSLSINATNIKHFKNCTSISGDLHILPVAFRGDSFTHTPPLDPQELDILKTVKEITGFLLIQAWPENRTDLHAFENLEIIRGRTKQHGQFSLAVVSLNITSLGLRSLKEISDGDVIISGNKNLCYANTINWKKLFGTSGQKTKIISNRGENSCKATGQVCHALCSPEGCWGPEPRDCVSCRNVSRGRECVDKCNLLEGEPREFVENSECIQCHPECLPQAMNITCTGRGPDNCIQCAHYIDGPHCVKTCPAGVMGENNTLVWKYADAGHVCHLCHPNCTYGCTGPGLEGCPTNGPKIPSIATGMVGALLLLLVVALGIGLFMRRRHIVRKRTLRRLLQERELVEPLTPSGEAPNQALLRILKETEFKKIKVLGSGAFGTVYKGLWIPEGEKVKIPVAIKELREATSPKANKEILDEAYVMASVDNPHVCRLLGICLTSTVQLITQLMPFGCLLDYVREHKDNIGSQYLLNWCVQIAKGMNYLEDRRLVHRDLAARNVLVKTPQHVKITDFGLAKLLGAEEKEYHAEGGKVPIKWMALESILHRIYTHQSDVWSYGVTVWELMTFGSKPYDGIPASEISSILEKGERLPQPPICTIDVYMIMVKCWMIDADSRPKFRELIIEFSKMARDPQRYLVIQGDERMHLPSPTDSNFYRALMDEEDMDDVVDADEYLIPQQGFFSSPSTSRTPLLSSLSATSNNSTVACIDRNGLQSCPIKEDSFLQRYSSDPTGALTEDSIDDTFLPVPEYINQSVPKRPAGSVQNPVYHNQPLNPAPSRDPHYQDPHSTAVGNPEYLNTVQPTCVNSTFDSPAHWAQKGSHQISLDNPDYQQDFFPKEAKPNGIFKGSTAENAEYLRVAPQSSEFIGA
Procedure, shortened: (§2)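 Cells treated with compound for 2 h, then stimulated with EGF for 15 min and lysed. Lysates cleared at 12,000 × g (10 min, 4 °C), protein measured by Bradford assay, and equal amounts run on 8% SDS-PAGE and blotted to nitrocellulose. Probed for p-EGFR (Y1068), EGFR, p-ERK (T202/Y204), ERK, with tubulin or GAPDH as loading controls.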

[6] = system: NCI-H1975; experiment: Antiproliferative activity against human NCI-H1975 cells harboring EGFR L858R/T790M double mutant assessed as inhibition of cell proliferation incubated for 72 hrs by sulforhodamine B colorimetric assay; format: functional, cell-based; conditions: NCI-H1975, 72 h
[7] = Toxicity in BALB/c nude mouse xenografted with human NCI-H1975 cells harboring EGFR L858R/T790M mutant assessed as morphological changes in heart at 15 to 30 mg/kg, po for 18 days by hematoxylin and eosin staining based microscopic analysis; format: organism-based; conditions: in vivo, 432 h, dose 15-30 mg/kg, time 18 day
Procedure, shortened: as §1

[8] = target: Insulin-like growth factor 1 receptor (Homo sapiens) (UniProt P08069); experiment: Inhibition of IGF1R (unknown origin) at 1000 nM by DiscoverX KINOMEscan assay relative to control; values are per cent of control
Insulin-like growth factor 1 receptor (Homo sapiens), sequence (P08069 31-736 limits assumed): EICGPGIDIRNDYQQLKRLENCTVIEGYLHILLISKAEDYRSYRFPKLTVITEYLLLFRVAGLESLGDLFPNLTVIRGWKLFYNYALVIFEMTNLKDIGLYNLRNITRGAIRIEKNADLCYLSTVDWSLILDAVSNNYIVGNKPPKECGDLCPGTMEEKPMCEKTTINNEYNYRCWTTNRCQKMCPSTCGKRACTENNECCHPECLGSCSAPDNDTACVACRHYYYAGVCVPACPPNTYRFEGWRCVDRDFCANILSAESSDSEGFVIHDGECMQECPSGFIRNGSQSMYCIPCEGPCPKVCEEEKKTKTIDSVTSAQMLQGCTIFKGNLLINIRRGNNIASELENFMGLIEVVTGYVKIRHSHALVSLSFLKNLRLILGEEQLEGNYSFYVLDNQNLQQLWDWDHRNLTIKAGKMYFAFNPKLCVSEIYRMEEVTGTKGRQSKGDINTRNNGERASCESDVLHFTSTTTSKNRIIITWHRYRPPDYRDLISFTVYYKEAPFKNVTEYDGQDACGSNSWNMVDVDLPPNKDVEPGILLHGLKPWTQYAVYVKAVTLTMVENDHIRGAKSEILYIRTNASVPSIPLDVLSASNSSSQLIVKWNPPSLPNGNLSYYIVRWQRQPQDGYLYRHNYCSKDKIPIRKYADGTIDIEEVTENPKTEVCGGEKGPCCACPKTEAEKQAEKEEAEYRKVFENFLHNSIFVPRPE
Insulin-like growth factor 1 receptor (Homo sapiens), sequence (P08069 741-1367 limits assumed): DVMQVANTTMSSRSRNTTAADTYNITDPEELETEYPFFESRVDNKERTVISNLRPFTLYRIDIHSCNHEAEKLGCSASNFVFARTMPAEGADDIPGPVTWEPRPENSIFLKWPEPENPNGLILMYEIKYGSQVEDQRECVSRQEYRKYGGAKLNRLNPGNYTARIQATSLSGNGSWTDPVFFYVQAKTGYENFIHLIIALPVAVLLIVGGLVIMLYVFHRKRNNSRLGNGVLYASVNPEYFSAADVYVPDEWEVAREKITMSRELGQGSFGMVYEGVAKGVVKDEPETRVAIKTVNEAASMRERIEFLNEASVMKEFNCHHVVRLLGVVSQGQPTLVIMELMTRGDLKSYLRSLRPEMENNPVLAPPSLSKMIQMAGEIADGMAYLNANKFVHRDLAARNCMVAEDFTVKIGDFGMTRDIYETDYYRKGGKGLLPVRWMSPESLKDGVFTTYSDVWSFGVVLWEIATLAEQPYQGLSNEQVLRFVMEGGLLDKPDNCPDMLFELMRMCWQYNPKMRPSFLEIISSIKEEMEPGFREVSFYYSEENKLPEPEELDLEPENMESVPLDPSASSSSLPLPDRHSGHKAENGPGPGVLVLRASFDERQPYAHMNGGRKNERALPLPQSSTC

[9] = target: Epidermal growth factor receptor (Homo sapiens, UniProt P00533, L858R/T790M); experiment: Inhibition of EGFR L858R/T790M mutant (unknown origin) expressed in baculovirus expression system by ELISA
[10] = Oral bioavailability in Sprague-Dawley rat at 10 mg/kg and measured after 24 hrs by LC-MS/MS analysis; format: ADME, organism-based; conditions: in vivo
Procedure, shortened: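 Male Sprague–Dawley rats (190–220 g) dosed by oral gavage at 10 mg/kg in 5% DMSO / 95% HP-β-CD aqueous solution (20%); iv reference arm at 1 mg/kg. Blood sampled at 0.25, 0.5, 1, 2, 4, 6, 8 and 24 h, centrifuged (8000 × g, 6 min), and plasma quantified by LC–MS/MS.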

[11] = system: NCI-H1975; experiment: Antitumor activity against human NCI-H1975 cells harboring EGFR L858R/T790M mutant xenografted in BALB/c nude mouse assessed as tumor cell proliferation at 15 to 30 mg/kg, po for 18 days by Ki-67 staining based immunohistochemical analysis; format: functional, organism-based; conditions: dose 15-30 mg/kg, time 18.0 day
Procedure, shortened: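 H1975 xenograft tumors from nude mice (n = 6/group, daily dosing 18 days) were harvested, fixed in 10% formalin, paraffin-embedded and cut into 5 µm sections. Sections deparaffinized and incubated with primary anti-Ki-67 antibody at room temperature; immunoreactivity visualized with DAB.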

[12] = target: T1, Epidermal growth factor receptor; experiment: Inhibition of wild type EGFR (unknown origin) expressed in baculovirus expression system by ELISA
[13] = system: Epidermal growth factor receptor (Homo sapiens), P00533 [L858R,T790M]; experiment: Inhibition of EGFR phosphorylation in EGF-stimulated human NCI-H1975 cells harboring EGFR L858R/T790M double mutant at 0.1 to 100 nM and measured after 2 hrs by Western blot analysis; format: cell-based; conditions: dose 0.1-100 nM
Procedure, shortened: as §2

[14] = Toxicity in BALB/c nude mouse xenografted with human NCI-H1975 cells harboring EGFR L858R/T790M mutant assessed as morphological changes in kidney at 15 to 30 mg/kg, po for 18 days by hematoxylin and eosin staining based microscopic analysis; format: organism-based; conditions: in vivo, 432 h, dose 15-30 mg/kg, time 18 day
Procedure, shortened: as §1

[15] = system: A-431; experiment: Antiproliferative activity against human A-431 cells harboring wild type EGFR assessed as inhibition of cell proliferation incubated for 72 hrs by sulforhodamine B colorimetric assay; format: functional, cell-based; conditions: A-431, 72 h
[16] = Cmax in Sprague-Dawley rat at 1 mg/kg, iv and measured after 24 hrs by LC-MS/MS analysis; format: ADME, organism-based; set-up: dose 1 mg/kg, time 24 hrs, route iv; conditions: in vivo
[17] = system: NCI-H1975; experiment: Inhibition of Akt signalling in EGF-stimulated human NCI-H1975 cells harboring EGFR L858R/T790M double mutant assessed as […] at 0.1 to 100 nM and measured after 2 hrs by Western blot analysis; format: cell-based; conditions: dose 0.1-100 nM
[18] = Volume of distribution at steady state in Sprague-Dawley rat at 1 mg/kg, iv and measured after 24 hrs by LC-MS/MS analysis; format: ADME, organism-based; conditions: in vivo, read-out: Vdss
[19] = Clearance in Sprague-Dawley rat at 1 mg/kg, iv and measured after 24 hrs by LC-MS/MS analysis; format: ADME, organism-based; conditions: in vivo
[20] = Half life in Sprague-Dawley rat at 1 mg/kg, iv and measured after 24 hrs by LC-MS/MS analysis; format: ADME, organism-based; conditions: in vivo
[21] = target: Insulin receptor (Homo sapiens) (UniProt P06213); experiment: Inhibition of INSR (unknown origin) at 1000 nM by DiscoverX KINOMEscan assay relative to control; values are per cent of control
Insulin receptor (Homo sapiens), sequence (P06213 28-758 limits assumed): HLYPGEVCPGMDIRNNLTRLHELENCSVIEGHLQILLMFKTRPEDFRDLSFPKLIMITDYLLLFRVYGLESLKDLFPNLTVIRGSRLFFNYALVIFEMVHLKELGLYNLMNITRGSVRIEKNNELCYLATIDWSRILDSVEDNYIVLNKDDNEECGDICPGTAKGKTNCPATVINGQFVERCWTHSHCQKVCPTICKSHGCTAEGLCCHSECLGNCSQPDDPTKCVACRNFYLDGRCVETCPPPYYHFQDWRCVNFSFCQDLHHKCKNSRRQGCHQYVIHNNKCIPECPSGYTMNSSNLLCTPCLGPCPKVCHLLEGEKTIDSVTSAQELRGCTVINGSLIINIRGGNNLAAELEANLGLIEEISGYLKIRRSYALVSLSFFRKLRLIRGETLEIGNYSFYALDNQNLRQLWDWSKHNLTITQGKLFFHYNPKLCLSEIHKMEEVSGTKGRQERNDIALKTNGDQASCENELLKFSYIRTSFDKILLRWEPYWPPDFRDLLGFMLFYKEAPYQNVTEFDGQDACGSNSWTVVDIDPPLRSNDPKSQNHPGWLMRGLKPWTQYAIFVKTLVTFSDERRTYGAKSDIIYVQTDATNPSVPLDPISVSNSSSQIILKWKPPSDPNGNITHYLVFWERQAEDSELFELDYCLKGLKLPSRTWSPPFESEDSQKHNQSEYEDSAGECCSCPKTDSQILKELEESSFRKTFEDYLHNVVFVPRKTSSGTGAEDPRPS
Insulin receptor (Homo sapiens), sequence (P06213 763-1382 limits assumed): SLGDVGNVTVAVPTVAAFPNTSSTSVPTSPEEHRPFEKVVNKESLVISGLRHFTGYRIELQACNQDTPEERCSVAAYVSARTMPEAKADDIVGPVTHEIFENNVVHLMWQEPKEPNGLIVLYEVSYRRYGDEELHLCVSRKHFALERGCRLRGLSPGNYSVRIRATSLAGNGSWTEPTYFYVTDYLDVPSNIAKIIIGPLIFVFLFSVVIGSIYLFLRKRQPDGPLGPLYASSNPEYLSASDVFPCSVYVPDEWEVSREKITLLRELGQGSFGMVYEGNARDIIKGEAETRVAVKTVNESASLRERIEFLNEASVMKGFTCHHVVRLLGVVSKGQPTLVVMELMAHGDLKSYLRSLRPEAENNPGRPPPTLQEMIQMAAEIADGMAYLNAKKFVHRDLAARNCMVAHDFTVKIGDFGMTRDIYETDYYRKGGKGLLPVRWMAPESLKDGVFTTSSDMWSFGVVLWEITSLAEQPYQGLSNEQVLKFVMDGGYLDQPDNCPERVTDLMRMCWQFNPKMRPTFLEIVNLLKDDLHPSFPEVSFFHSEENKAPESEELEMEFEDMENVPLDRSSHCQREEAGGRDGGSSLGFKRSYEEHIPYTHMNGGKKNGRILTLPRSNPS

[22] = system: NCI-H1975; experiment: Antitumor activity against human NCI-H1975 cells harboring EGFR L858R/T790M mutant xenografted in BALB/c nude mouse assessed as tumor growth inhibition at 30 mg/kg, po for 18 days; format: functional; conditions: NCI-H1975, 432 h, time 18 day, read-out: TGI
Procedure, shortened: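 H1975 cells (1 × 10^6 in 0.1 mL PBS) injected subcutaneously into the right flank of female nude mice. At mean tumor volume of about 100 mm3 (roughly 18 days), mice randomized, n = 6 per group, and dosed once daily for 18 days against a vehicle group. Tumor volume (0.5 × L × W²) measured every 2–3 days; tumors weighed at sacrifice. Data given as mean ± SEM.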

Epidermal growth factor receptor (Homo sapiens), P00533 [L858R,T790M], sequence (P00533 whole entry T790M/L858R, looked up): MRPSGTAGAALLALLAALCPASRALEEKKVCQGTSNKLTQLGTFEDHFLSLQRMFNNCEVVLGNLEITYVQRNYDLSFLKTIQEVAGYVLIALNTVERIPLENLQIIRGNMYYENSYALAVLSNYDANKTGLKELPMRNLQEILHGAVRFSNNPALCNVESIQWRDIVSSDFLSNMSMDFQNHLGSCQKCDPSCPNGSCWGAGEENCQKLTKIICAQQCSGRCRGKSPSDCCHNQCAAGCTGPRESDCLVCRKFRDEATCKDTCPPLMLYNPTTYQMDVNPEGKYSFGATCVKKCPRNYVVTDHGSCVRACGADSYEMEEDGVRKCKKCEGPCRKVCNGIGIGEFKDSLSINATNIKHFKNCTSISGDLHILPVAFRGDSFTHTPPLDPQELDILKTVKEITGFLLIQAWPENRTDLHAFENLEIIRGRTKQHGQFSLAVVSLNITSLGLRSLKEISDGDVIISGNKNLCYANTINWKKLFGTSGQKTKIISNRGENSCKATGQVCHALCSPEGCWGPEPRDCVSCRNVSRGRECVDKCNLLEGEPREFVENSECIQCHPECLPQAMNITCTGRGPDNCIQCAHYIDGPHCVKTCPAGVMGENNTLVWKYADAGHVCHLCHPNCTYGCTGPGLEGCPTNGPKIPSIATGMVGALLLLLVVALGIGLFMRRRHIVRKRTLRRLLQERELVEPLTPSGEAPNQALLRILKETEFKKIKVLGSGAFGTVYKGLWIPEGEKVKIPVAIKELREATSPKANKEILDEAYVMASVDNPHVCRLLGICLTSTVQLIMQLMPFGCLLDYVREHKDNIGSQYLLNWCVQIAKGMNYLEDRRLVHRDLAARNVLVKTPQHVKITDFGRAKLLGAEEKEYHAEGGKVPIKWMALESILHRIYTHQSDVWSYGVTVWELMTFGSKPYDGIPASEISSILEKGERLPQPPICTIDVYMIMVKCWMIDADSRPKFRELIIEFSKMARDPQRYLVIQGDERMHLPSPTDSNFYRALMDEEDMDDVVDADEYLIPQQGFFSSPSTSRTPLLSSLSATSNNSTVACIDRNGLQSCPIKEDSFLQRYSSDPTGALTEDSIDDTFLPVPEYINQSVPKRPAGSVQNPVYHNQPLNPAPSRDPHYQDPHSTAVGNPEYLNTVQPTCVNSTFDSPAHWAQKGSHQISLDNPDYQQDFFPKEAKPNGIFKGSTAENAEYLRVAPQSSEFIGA

## C=CC(=O)Nc1cc(Nc2ncc(Br)c(Nc3ccc4ccn(C)c4c3)n2)c(OC)cc1N1CCN(C)CC1
[1]
  inhibition: Active
[2]
  Activity: Non-Toxic
[3]
  AUC: 515 ng·h/mL
[4]
  inhibition: Active
[5]
  inhibition: inactive
[6]
  IC50: 184 nM
[7]
  Activity: Non-Toxic
[8]
  residual activity: > 35%
[9]
  IC50: 4.1 nM
[10]
  F: 52.3%
[11]
  Activity: Active
[12]
  IC50: 280 nM
[13]
  inhibition: Dose-Dependent Effect
[14]
  Activity: Non-Toxic
[15]
  IC50: 1690 nM
[16]
  Cmax: 235 ng/mL
[17]
  inhibition: Dose-Dependent Effect
[18]
  Vd: 6.56 L/kg
[19]
  clearance: 32.6 mL/min/kg
[20]
  half-life: 3.47 h
[21]
  residual activity: < 10%
[22]
  inhibition in vivo at 30 mg/kg: 86%
